pIC50, pKi: −log10 of the molar value. Blank lines part the entries; values can stand above or below the molecule they belong to.
Key:
EGFR/GRB2 PPI = conditions: cited from earlier work
[1] = Parallel artificial membrane permeability assay; assay type: in vitro ADME; conditions: PAMPA, 1% egg lecithin in n-dodecane
In short: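 Artificial membrane of 1% egg lecithin in n-dodecane. Test compound at 500 μM added to the donor side; incubated 5 h at room temperature. Compound in the receiving solution quantified by HPLC. Percent transport (%T) and apparent permeability coefficient (Papp, cm·s−1) calculated from previously reported equations; values given with SD.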

[2] = biological target: full-length human GRB2 (EGFR/GRB2 PPI) (Homo sapiens, UniProt P62993); assay type: binding

SMILES: CC(=O)N[C@@H](Cc1ccc(OP(=O)(O)O)cc1)C(=O)NC1(C(=O)N[C@@H](CC(N)=O)C(=O)NCCCc2cccc3ccccc23)CCCCC1 [Compound 2]
IC50 relative to compound 1 (EGFR/GRB2 PPI): two orders of magnitude lower than 1

SMILES: NC(=O)C[C@@H]1NC(=O)C2(CCCCC2)NC(=O)[C@@H](CC(=O)O)[C@@H](c2ccc(CP(=O)(O)O)cc2)/C=C/C[C@@H](Cc2cccc3ccccc23)CNC1=O [Compound 4]
pIC50 (EGFR/GRB2 PPI): 8.70

SMILES: COC(=O)Cc1ccc([C@H]2/C=C/C[C@@H](Cc3cccc4ccccc34)CNC(=O)[C@H](CC(N)=O)NC(=O)C3(CCCCC3)NC(=O)C2)cc1 [Compound 8]
pKi [2]: < 4.70

Continued, values first:

permeability through the artificial membrane (in words) [1]: poor permeability
SMILES: NC(=O)C[C@@H]1NC(=O)C2(CCCCC2)NC(=O)C[C@@H](c2ccc(CP(=O)(O)O)cc2)/C=C/C[C@@H](Cc2cccc3ccccc23)CNC1=O [Compound 3]

permeability through the artificial membrane (in words) [1]: good permeability
SMILES: NC(=O)C[C@@H]1NC(=O)C2(CCCCC2)NC(=O)C[C@@H](c2ccc(CC(=O)O)cc2)/C=C/C[C@@H](Cc2cccc3ccccc23)CNC1=O [Compound 7]
